# Measurements from ChEMBL document CHEMBL1821702, “8,8-Dimethyldihydroberberine with improved bioavailability and oral efficacy on obese and diabetic mouse models” (Bioorg Med Chem, 2010).
# Active and inactive are the calls of the source. The rule behind the calls is not given here.
# How the values were obtained:
# Rattus norvegicus [1] = species on record: Rattus norvegicus; test: Induction of AMPK phosphorylation in 2 hrs serum starved rat differentiated L6 myotubes after 1 hr
# Procedure, shortened: (§1)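 Fully differentiated L6 myotubes were serum-starved 2 h, then treated 1 h across a dose series. Phospho-AMPK (Thr172) and phospho-ACC (Ser79) were detected by Western blot. Three independent experiments.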
# Rattus norvegicus [2] = species on record: Rattus norvegicus; test: Induction of AMPK-dependent ACC phosphorylation in 2 hrs serum starved rat differentiated L6 myotubes after 1 hr; procedure, shortened: as §1
# L6 [3] = test: Increase in glucose uptake in rat differentiated L6 myotubes after 1 hr; format: functional, cell-based
# Procedure, shortened: (§2)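 Fully differentiated L6 myotubes were serum-starved 2 h, then treated with compound for 15 min to 2 h (dose series at 1 h). Glucose uptake was measured relative to DMSO control. Mean of three independent experiments ± SE.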
# [4] = Stability in acidic buffer at pH 2 after 6 hrs by HPLC; format: physicochemical; conditions: buffer, pH 2, 6 h
# Procedure, shortened: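 A 0.5 mg/mL solution in acetonitrile was adjusted to pH 2 with H3PO4 and analyzed over 6 h by HPLC. Conditions: C18 column at 25 °C, 58% acetonitrile in 0.05 mol/L KH2PO4/0.005 mol/L SDS, 1 mL/min, detection at 320 nm.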
# Rattus norvegicus [5] = species on record: Rattus norvegicus; test: Inhibition of electron transport protein complex 1-mediated cellular respiration in rat liver mitochondria assessed as consumption of oxygen at 2.5 to 40 uM using pyruvate as substrate
# Procedure, shortened: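 Mitochondria isolated from rat liver. Complex I substrates 5 mM pyruvate plus 2 mM malate, with excess ADP (2.4 mM). Oxygen consumption read as dose–response. Three independent experiments, n = 5–7.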
# [6] = Half life in 12 hrs fasting Sprague-Dawley rat at 10 mg/kg, po; format: ADME, organism-based; set-up: dose 10 mg/kg, route oral; conditions: in vivo
# Procedure, shortened: (§3)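 Male Sprague–Dawley rats were fasted 12 h and gavaged at 10 mg/kg. Blood was taken retro-orbitally into heparin tubes from pre-dose to 24 h. Plasma levels of parent and of berberine/dihydroberberine were measured by LC–MS/MS.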
# [7] = Cmax in 12 hrs fasting Sprague-Dawley rat at 10 mg/kg, po; format: ADME, organism-based; set-up: dose 10 mg/kg, route oral; conditions: in vivo; procedure, shortened: as §3
# Mus musculus [8] = test: Toxicity in high fat diet-fed C57BL/6J mouse assessed as change in body weight at 15 mg/kg/day, po for 6 weeks; format: organism-based; set-up: route oral; conditions: in vivo, 1008 h
# Procedure, shortened: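 Male C57BL/6J mice (purchased at 6 weeks of age) fed 60 kcal% fat diet for 8 weeks, then randomized by body weight and fed glucose. Dosed orally once daily for 6 weeks in vehicle of 0.5% microcrystalline cellulose plus 1.6% lactose. Groups: high-fat vehicle, metformin 250 mg/kg positive control, chow-fed vehicle. Body weight and food intake recorded daily.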
# Mus musculus [9] = test: Antidiabetic activity in high fat diet-fed C57BL/6J mouse assessed as alleviation of insulin resistance at 15 mg/kg/day, po for 4 weeks measured after 90 mins by insulin tolerance test; format: functional, organism-based
# Procedure, shortened: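 Male C57BL/6J mice were fed a 60 kcal% fat diet for 8 weeks, randomized, then gavaged daily in 0.5% microcrystalline cellulose/1.6% lactose vehicle. ITT was run at 4 weeks: 6 h fast, insulin 0.75 U/kg ip, blood glucose at 0, 15, 30, 60, 90 and 120 min. Mean ± SE, n = 5–8.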
# Mus musculus [10] = test: Antiobese activity in high fat diet-fed C57BL/6J mouse assessed as decrease in plasma triglyceride level at 15 mg/kg/day, po for 6 weeks; format: functional; set-up: scale not given: the % may be the effect or the level left
# Procedure, shortened: (§4)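 DIO male C57BL/6J mice received daily oral dosing in cellulose/lactose vehicle for 6 weeks and were killed after the final dose. Plasma and liver triglycerides were measured by triglyceride assay kit, and fat depots were weighed.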
# Mus musculus [11] = test: Antidiabetic activity in C57BLKS/J-db/db mouse assessed as reduction of fasting blood glucose level at 50 mg/kg/day, po for 4 weeks; format: functional; set-up: scale not given: the % may be the effect or the level left
# Mus musculus [12] = test: Antidiabetic activity in C57BLKS/J-db/db mouse assessed as alleviation of glucose tolerance at 50 mg/kg/day, po for 3 weeks measured after 15 mins by intraperitoneal glucose tolerance test; format: functional, organism-based
# Procedure, shortened: (§5)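 Male and female C57BLKS/J-db/db mice, randomized at 6 weeks of age by body weight and fed glucose, were gavaged once daily in vehicle (0.5% microcrystalline cellulose, 1.6% lactose). For ipGTT, D-glucose was given at 2 g/kg ip, and blood glucose was read by glucometer at 0, 15, 30, 60, 90 and 120 min.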
# Mus musculus [13] = test: Antiobese activity in high fat diet-fed C57BL/6J mouse assessed as decrease in liver triglyceride level at 15 mg/kg/day, po for 6 weeks; format: functional; set-up: scale not given: the % may be the effect or the level left; procedure, shortened: as §4
# Mus musculus [14] = test: Antiobese activity in high fat diet-fed C57BL/6J mouse assessed as decrease in subcutaneous fat at 15 mg/kg/day, po for 6 weeks; format: functional; set-up: scale not given: the % may be the effect or the level left; procedure, shortened: as §4
# Mus musculus [15] = test: Antidiabetic activity in high fat diet-fed C57BL/6J mouse assessed as decrease in plasma insulin level at 15 mg/kg/day, po for 4 weeks; format: functional; set-up: scale not given: the % may be the effect or the level left
# Procedure, shortened: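 DIO male C57BL/6J mice (60 kcal% fat diet for 8 weeks) were gavaged daily in 0.5% microcrystalline cellulose/1.6% lactose vehicle. Plasma insulin was determined by ELISA after 4 weeks of treatment. Mean ± SE, n = 5–8.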
# Mus musculus [16] = test: Antidiabetic activity in C57BLKS/J-db/db mouse assessed as decrease in fed blood glucose level at 50 mg/kg/day, po for 3 weeks; format: functional; set-up: scale not given: the % may be the effect or the level left
# Mus musculus [17] = test: Antidiabetic activity in C57BLKS/J-db/db mouse assessed as decrease in fed blood glucose level at 50 mg/kg/day, po for 4 weeks; format: functional; set-up: scale not given: the % may be the effect or the level left
# Mus musculus [18] = test: Antidiabetic activity in C57BLKS/J-db/db mouse assessed as reduction of fasting blood glucose level at 50 mg/kg/day, po for 3 weeks; format: functional; set-up: scale not given: the % may be the effect or the level left
# Mus musculus [19] = test: Antidiabetic activity in C57BLKS/J-db/db mouse assessed as alleviation of glucose tolerance at 50 mg/kg/day, po for 3 weeks measured after 120 mins by intraperitoneal glucose tolerance test; format: functional, organism-based; procedure, shortened: as §5
# L6 [20] = test: Increase in glucose uptake in rat differentiated L6 myotubes at 20 uM in presence of 10 nM AMPK inhibitor compound C; format: functional, cell-based
# Mus musculus [21] = test: Antidiabetic activity in C57BLKS/J-db/db mouse assessed as decrease in area under curve at 50 mg/kg/day, po for 4 weeks by insulin tolerance test; format: functional; set-up: scale not given: the % may be the effect or the level left
# L6 [22] = test: Increase in glucose uptake in rat differentiated L6 myotubes at 20 uM after 1 hr; format: functional; procedure, shortened: as §2
# L6 [23] = test: Increase in glucose uptake in rat differentiated L6 myotubes after 1 hr relative to untreated control; format: functional; procedure, shortened: as §2
# Mus musculus [24] = test: Toxicity in C57BLKS/J-db/db mouse assessed as change in adipose tissue mass at 50 mg/kg/day, po for 6 weeks; format: organism-based; set-up: route oral; conditions: in vivo, 1008 h
# Procedure, shortened: (§6)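 db/db mice (half male, half female) were dosed by oral gavage daily for 6 weeks in 0.5% microcrystalline cellulose/1.6% lactose vehicle. Body weight and food intake were recorded daily. Mice were killed after the final dose, and liver and fat depots were weighed and expressed relative to body weight.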
# Mus musculus [25] = test: Toxicity in C57BLKS/J-db/db mouse assessed as change in fat to body weight ratio at 50 mg/kg/day, po for 6 weeks; format: organism-based; set-up: route oral; conditions: in vivo, 1008 h; procedure, shortened: as §6
# L6 [26] = test: Increase in glucose uptake in rat differentiated L6 myotubes at 10 uM in presence of 100 nM PI-3 kinase inhibitor wortmannin
smiles,measurement,setting,value
"COc1ccc2c(c1OC)C(C)(C)[N+]1=C(C2)c2cc3c(cc2CC1)OCO3.[Cl-] [8,8-dimethyldihydroberberine]",Activity,Rattus norvegicus [1],Dose-dependent effect
same,Activity,Rattus norvegicus [2],Dose-dependent effect
same,Activity,L6 [3],Dose-dependent effect
same,Stability,[4],Stable
same,inhibition,Rattus norvegicus [5],Dose-dependent effect
same,half-life,[6],2.9 h
same,Cmax,[7],17.8 ng/mL
same,Activity,Mus musculus [8],Non-toxic
same,Activity,Mus musculus [9],Active
same,Activity,Mus musculus [10],26%
same,Activity,Mus musculus [11],24%
same,Activity,Mus musculus [12],Active
same,Activity,Mus musculus [13],36%
same,Activity,Mus musculus [14],36%
same,Activity,Mus musculus [15],45%
same,Activity,Mus musculus [16],24%
same,Activity,Mus musculus [17],40%
same,Activity,Mus musculus [18],24%
same,Activity,Mus musculus [19],Active
same,Activity,L6 [20],inactive
same,Activity,Mus musculus [21],28%
same,Activity,L6 [22],67%
same,Activity,L6 [23],37%
same,Activity,Mus musculus [24],Non-toxic
same,Activity,Mus musculus [25],Non-toxic
same,Activity,L6 [26],Active
